{"source": "paper PMC2664388", "about": "(Pharmaceutical research, 2008)", "key": {"[1]": {"experiment": "Corneal permeation, side-bi-side diffusion apparatus", "format": "in vitro ADME, New Zealand albino rabbits", "settings": "for Transcorneal permeability: 150μM in DPBS with 5% HP-β-CD, 34°C"}, "[2]": {"experiment": "Permeation across sclera/choroid/RPE, Valia-Chein side-bi-side cells", "settings": "for Permeability across sclera/choroid/RPE: 150μM in DPBS with 5% HP-β-CD, 37°C"}, "[3]": {"experiment": "Trans-epithelial electrical resistance", "format": "in vitro ADME, New Zealand albino rabbits", "settings": "transport buffers with or without 5% HP-β-CD, 3h"}, "[4]": {"settings": "sonicated 15min, equilibration 4 days; ref 29 Tommasini et al.; cited from earlier work"}, "[5]": {"experiment": "Aqueous solubility, shake flask method", "format": "physicochemical", "settings": "25°C, 24h"}, "[6]": {"settings": "sonicated 15min, equilibration 4 days; ref 29 Tommasini et al.; cited from earlier work", "remark": "listed apart in the source"}, "[7]": {"experiment": "Phase solubility with HP-β-CD", "format": "physicochemical"}, "[8]": {"experiment": "pH solution stability in buffers", "format": "physicochemical", "outline": "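Test compound (25 μL of a 1 mg/mL stock) was added to 5 mL of USP buffer pre-equilibrated at 25 or 40°C. Content was measured by RP-HPLC on a C18 column with UV at 284 nm. The mobile phase was 20 mM KH2PO4 (pH 2.5) and acetonitrile at 75:25, run at 1 mL/min.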"}, "[9]": {"settings": "oral administration, cumulative urinary recovery; ref 14 Ameer et al.; cited from earlier work"}, "[10]": {"experiment": "Transscleral permeation, Valia-Chein side-bi-side cells", "format": "in vitro ADME, New Zealand albino rabbits", "settings": "150μM in DPBS with 5% HP-β-CD, 37°C"}, "[11]": {"settings": "ref 21 Serra et al., cited from earlier work"}, "[12]": {"experiment": "Stability in ocular tissue homogenates", "format": "in vitro ADME, New Zealand albino rabbits", "settings": "37°C, after 15h, 1mg/mL protein"}}, "note": "Read-outs that look alike come from different tables or passages of the source."}
{"smiles": "OCC(O)C(O)C(O)C(O)[14CH2]O", "note": "(stereo not drawn) [[^14C]mannitol]", "values": [{"measurement": "Mean percent cumulative amount transported per hour across the cornea", "setting": "[1]; 0.5 μCi/mL, 3h experiment", "value": "1±0.15", "unit": "percent per hour"}, {"measurement": "Mean percent cumulative amount transported per hour across the sclera/choroid/RPE", "setting": "[2]; 0.5 μCi/mL", "value": "0.1±0.04", "unit": "percent per hour"}]}
{"smiles": "CC(O)COC[C@H]1O[C@@H]2O[C@H]3[C@H](O)[C@@H](O)[C@@H](O[C@H]4[C@H](O)[C@@H](O)[C@@H](O[C@H]5[C@H](O)[C@@H](O)[C@@H](O[C@H]6[C@H](O)[C@@H](O)[C@@H](O[C@H]7[C@H](O)[C@@H](O)[C@@H](O[C@H]8[C@H](O)[C@@H](O)[C@@H](O[C@H]1[C@H](O)[C@H]2O)O[C@@H]8COCC(C)O)O[C@@H]7COCC(C)O)O[C@@H]6COCC(C)O)O[C@@H]5COCC(C)O)O[C@@H]4COCC(C)O)O[C@@H]3COCC(C)O", "note": "(stereo partly drawn) [HP-β-CD, 2-hydroxypropyl-beta-cyclodextrin]", "values": [{"measurement": "TEER of corneas", "setting": "[3]", "value": "5±0.3", "unit": "KΩcm^2"}]}
{"smiles": "COc1ccc([C@@H]2CC(=O)c3c(O)cc(O[C@@H]4O[C@H](CO[C@@H]5O[C@@H](C)[C@H](O)[C@@H](O)[C@H]5O)[C@@H](O)[C@H](O)[C@H]4O)cc3O2)cc1O", "note": "[hesperidin, hesperetin 7-rutinoside]", "values": [{"measurement": "Intrinsic solubility", "setting": "[4]", "value": 36, "unit": "µM"}, {"measurement": "Saturation Solubility", "setting": "[5]; Water (0% HP-β-CD)", "value": "4.95 ± 0.99", "unit": "µg/mL"}, {"measurement": "Saturation Solubility", "setting": "[5]; pH 1.21, 200 mM buffer", "value": "4.15 ± 0.34", "unit": "µg/mL"}, {"measurement": "Saturation Solubility", "setting": "[5]; pH 3.11, 200 mM buffer", "value": "8.44 ± 0.47", "unit": "µg/mL"}, {"measurement": "Saturation Solubility", "setting": "[5]; pH 5.12, 200 mM buffer", "value": "5.96 ± 1.92", "unit": "µg/mL"}, {"measurement": "Saturation Solubility", "setting": "[5]; pH 7.48, 200 mM buffer", "value": "5.26 ± 0.31", "unit": "µg/mL"}, {"measurement": "Saturation Solubility", "setting": "[5]; pH 9.11, 200 mM buffer", "value": "8.93 ± 0.73", "unit": "µg/mL"}, {"measurement": "Binding constant with HP-β-CD", "setting": "[6]", "value": 60, "unit": "M⁻¹"}, {"measurement": "Transcorneal permeability", "setting": "[1]; apical to basolateral (A-B)", "value": "1.11±0.86×10^−6 cm/s"}, {"measurement": "Transcorneal permeability", "setting": "[1]; basolateral to apical (B-A)", "value": "1.16±0.05×10^−6 cm/s"}, {"measurement": "Fold Increase in solubility", "setting": "[7]; 1 %w/v HP-β-CD", "value": 9}, {"measurement": "Hesperidin Solubility", "setting": "[7]; 1 %w/v HP-β-CD in water, 25°C, 24h", "value": "42.97 ± 4.28", "unit": "µg/mL"}, {"measurement": "Fold Increase in solubility", "setting": "[7]; 2.5 %w/v HP-β-CD", "value": 18}, {"measurement": "Hesperidin Solubility", "setting": "[7]; 2.5 %w/v HP-β-CD in water, 25°C, 24h", "value": "83.34 ± 6.34", "unit": "µg/mL"}, {"measurement": "Fold Increase in solubility", "setting": "[7]; 5 %w/v HP-β-CD", "value": 37}, {"measurement": "Hesperidin Solubility", "setting": "[7]; 5 %w/v HP-β-CD in water, 25°C, 24h", "value": "169.90 ± 25.36", "unit": "µg/mL"}, {"measurement": "Fold Increase in solubility", "setting": "[7]; 7.5 %w/v HP-β-CD", "value": 48}, {"measurement": "Hesperidin Solubility", "setting": "[7]; 7.5 %w/v HP-β-CD in water, 25°C, 24h", "value": "219.03 ± 15.62", "unit": "µg/mL"}, {"measurement": "Fold Increase in solubility", "setting": "[7]; 10 %w/v HP-β-CD", "value": 55}, {"measurement": "Hesperidin Solubility", "setting": "[7]; 10 %w/v HP-β-CD in water, 25°C, 24h", "value": "252.77 ± 8.81", "unit": "µg/mL"}, {"measurement": "Fold Increase in solubility", "setting": "[7]; 15 %w/v HP-β-CD", "value": 76}, {"measurement": "Hesperidin Solubility", "setting": "[7]; 15 %w/v HP-β-CD in water, 25°C, 24h", "value": "348.55 ± 5.28", "unit": "µg/mL"}, {"measurement": "Hesperidin Solubility", "setting": "[7]; 20 %w/v HP-β-CD in water, 25°C, 24h", "value": "431.97 ± 0.43", "unit": "µg/mL"}, {"measurement": "Binding constant (K) with HP-β-CD, 1:1 complex", "setting": "[7]; from phase solubility plot, 25°C, 24h", "value": "625 ± 78", "unit": "M⁻¹"}, {"measurement": "Stability in aqueous solutions (decrease in hesperidin content)", "setting": "[8]; pH 1.2, 3, 5, 7.4, 25 and 40°C, upto 2 months", "value": "did not demonstrate any decrease"}, {"measurement": "Degradation rate constant", "setting": "[8]; pH 9, 25°C", "value": 0.03, "unit": "day⁻¹"}, {"measurement": "Half-life", "setting": "[8]; pH 9, 25°C", "value": 23, "unit": "days"}, {"measurement": "Degradation rate constant", "setting": "[8]; pH 9, 40°C", "value": 0.15, "unit": "day⁻¹"}, {"measurement": "Half-life", "setting": "[8]; pH 9, 40°C", "value": 4.5, "unit": "days"}, {"measurement": "Bioavailability", "setting": "[9]", "value": "< 25", "unit": "%"}, {"measurement": "Permeability across sclera alone", "setting": "[10]", "value": "10.2±2.1×10^−6 cm/s"}, {"measurement": "pKa", "setting": "[11]; all of the alcoholic hydroxyl groups", "value": "greater than 11.5"}, {"measurement": "pKa", "setting": "[11]; two phenolic hydroxyl groups", "value": "10±0.2"}, {"measurement": "Permeability across sclera/choroid/RPE", "setting": "[2]; RPE to sclera (R-S) direction", "value": "1.52±0.78×10^−6 cm/s"}, {"measurement": "Permeability across sclera/choroid/RPE", "setting": "[2]; sclera to RPE (S-R) direction", "value": "0.82±0.69×10^−6 cm/s"}, {"measurement": "Hesperetin generation, or decrease in hesperidin concentrations, in the homogenates", "setting": "[12]", "value": "not observed"}]}
